How the values were obtained:
[1] = Acute toxicity in Swiss albino mouse assessed as clinical changes in piloerection at 1000 mg/kg, ip administered as single dose measured after 4 hrs; type: organism-based; settings: in vivo
How it was run: (§1)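 Swiss albino mice of either sex (30-35 g), kept at 22-25 °C on a 12 h light/dark cycle with free food and water. Single i.p. dose; controls received normal saline 10 mL/kg. Animals were watched at random for allergic or abnormal behavioural signs during the first 4 h.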

Mus musculus [2] = test: Antiinflammatory activity in bradykinin-induced paw edema in Balb/c mouse assessed as inhibition of paw edema at 100 mg/kg, ip administered 1 hr prior to bradykinin challenge and measured after 3 hrs relative to control; type: functional; settings: time 4 hrs
How it was run: (§2)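 BALB/c mice of either sex (30–35 g), 8 per group, dosed i.p. with 10% DMSO, reference drug or compound (100 mg/kg). After 1 h, subplantar irritant: PGE2 0.01 µg/ml, bradykinin 20 µg/ml, histamine 0.1 ml of 1 mg/ml, or leukotriene 10 µg/ml.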

Mus musculus [3] = test: Antiinflammatory activity in ip dosed leukotriene-induced paw edema in Balb/c mouse assessed as inhibition of paw edema administered 1 hr prior to leukotriene challenge and measured up to 5 hrs; type: functional, organism-based; settings: time 2-6 hrs; how it was run: as §2
Mus musculus [4] = test: Antiinflammatory activity against carrageenan-induced paw edema in Swiss mouse assessed as inhibition of paw edema at 100 mg/kg administered 30 mins prior to carrageenan challenge and measured after 5 hrs by […]-method (reference value: 7.31 +/- 3.204%); type: functional; settings: time 5.5 hrs
Mus musculus [5] = test: Antiinflammatory activity against carrageenan-induced paw edema in Swiss mouse assessed as inhibition of paw edema at 50 mg/kg administered 30 mins prior to carrageenan challenge and measured after 1 hr by […]-method (reference value: 7.66 +/- 3.753%); type: functional; settings: 1.5 h, time 90 min
[6] = Acute toxicity in Swiss albino mouse assessed as clinical changes in salivation at 1000 mg/kg, ip administered as single dose measured after 4 hrs; type: organism-based; settings: in vivo; how it was run: as §1
[7] = Acute toxicity in Swiss albino mouse assessed as clinical changes in fur at 1000 mg/kg, ip administered as single dose measured after 4 hrs; type: organism-based; settings: in vivo; how it was run: as §1
[8] = Acute toxicity in Swiss albino mouse assessed as clinical changes in urinary incontinence at 1000 mg/kg, ip administered as single dose measured after 4 hrs; type: organism-based; settings: in vivo; how it was run: as §1
[9] = Acute toxicity in Swiss albino mouse assessed as mortality at 1000 mg/kg, ip administered as single dose measured after 24 hrs; type: organism-based; settings: in vivo
How it was run: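 Swiss albino mice of either sex (30-35 g), housed at 22-25 °C with 12 h light/dark and free food and water. Single i.p. dose; the saline control got 10 mL/kg. Deaths were counted 24 h after dosing. Dose table lists groups of 8 male and 8 female mice given 5 to 2000 mg/kg.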

Mus musculus [10] = test: Antiinflammatory activity against carrageenan-induced paw edema in Swiss mouse assessed as inhibition of paw edema at 100 mg/kg administered 30 mins prior to carrageenan challenge and measured after 4 hrs by […]-method (reference value: 14.46 +/- 1.568%); type: functional; settings: time 4.5 hrs
Mus musculus [11] = test: Antiinflammatory activity against carrageenan-induced paw edema in Swiss mouse assessed as inhibition of paw edema at 100 mg/kg administered 30 mins prior to carrageenan challenge and measured after 3 hrs by […]-method (reference value: 11.41 +/- 3.069%); type: functional; settings: time 3.5 hrs
[12] = Acute toxicity in Swiss albino mouse assessed as clinical changes in skin at 1000 mg/kg, ip administered as single dose measured after 4 hrs; type: organism-based; settings: in vivo; how it was run: as §1
Mus musculus [13] = test: Antiinflammatory activity against carrageenan-induced paw edema in Swiss mouse assessed as inhibition of paw edema at 25 mg/kg administered 30 mins prior to carrageenan challenge and measured after 1 hr by […]-method (reference value: 7.66 +/- 3.753%); type: functional; settings: 1.5 h, time 90 min
[14] = Acute toxicity in Swiss albino mouse assessed as clinical changes in respiratory rate at 1000 mg/kg, ip administered as single dose measured after 4 hrs; type: organism-based; settings: in vivo; how it was run: as §1
[15] = Acute toxicity in Swiss albino mouse assessed as clinical changes in perspiration at 1000 mg/kg, ip administered as single dose measured after 4 hrs; type: organism-based; settings: in vivo; how it was run: as §1
[16] = Acute toxicity in Swiss albino mouse assessed as changes in central nervous system at 1000 mg/kg, ip administered as single dose measured after 4 hrs; type: organism-based; settings: in vivo; how it was run: as §1
Mus musculus [17] = test: Antiinflammatory activity against carrageenan-induced paw edema in Swiss mouse assessed as inhibition of paw edema at 25 mg/kg administered 30 mins prior to carrageenan challenge and measured after 4 hrs by […]-method (reference value: 14.46 +/- 1.568%); type: functional; settings: time 4.5 hrs
[18] = Acute toxicity in Swiss albino mouse assessed as clinical changes in defecation at 1000 mg/kg, ip administered as single dose measured after 4 hrs; type: organism-based; settings: in vivo; how it was run: as §1
Mus musculus [19] = test: Antiinflammatory activity against carrageenan-induced paw edema in Swiss mouse assessed as inhibition of paw edema at 100 mg/kg administered 30 mins prior to carrageenan challenge and measured after 1 hr by […]-method (reference value: 7.66 +/- 3.753%); type: functional; settings: 1.5 h, time 90 min
Mus musculus [20] = test: Antiinflammatory activity against carrageenan-induced paw edema in Swiss mouse assessed as inhibition of paw edema at 50 mg/kg administered 30 mins prior to carrageenan challenge and measured after 3 hrs by […]-method (reference value: 11.41 +/- 3.069%); type: functional; settings: time 3.5 hrs
Mus musculus [21] = test: Antiinflammatory activity against carrageenan-induced paw edema in Swiss mouse assessed as inhibition of paw edema at 25 mg/kg administered 30 mins prior to carrageenan challenge and measured after 5 hrs by […]-method (reference value: 7.31 +/- 3.204%); type: functional; settings: time 5.5 hrs
[22] = Acute toxicity in Swiss albino mouse assessed as convulsion at 1000 mg/kg, ip administered as single dose measured after 4 hrs; type: organism-based; settings: in vivo; how it was run: as §1
Homo sapiens = species: Homo sapiens; test: Selectivity index, ratio of IC50 for sheep COX1 to IC50 for recombinant human COX2 expressed in baculovirus infected Sf21 cells
How it was run: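 Enzymes activated for 5 min on ice with cofactor solution of 0.9 mM glutathione, hematin and 0.24 mM TMPD in 0.1 M Tris-HCl pH 8.0; COX-2 at 300 units/ml. Reaction started with 30 mM arachidonic acid stock, run 5 min, absorbance read at 570 nm. IC50 taken from inhibition-vs-concentration plots as means of three determinations. SI = IC50(COX-1)/IC50(COX-2).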

Mus musculus [23] = test: Antiinflammatory activity against carrageenan-induced paw edema in Swiss mouse assessed as inhibition of paw edema at 25 mg/kg administered 30 mins prior to carrageenan challenge and measured after 2 hrs by […]-method (reference value: 7.39 +/- 2.475%); type: functional; settings: time 2.5 hrs
Mus musculus [24] = test: Antiinflammatory activity against carrageenan-induced paw edema in Swiss mouse assessed as inhibition of paw edema at 50 mg/kg administered 30 mins prior to carrageenan challenge and measured after 2 hrs by […]-method (reference value: 7.39 +/- 2.475%); type: functional; settings: time 2.5 hrs
Mus musculus [25] = test: Antiinflammatory activity in histamine-induced paw edema in Balb/c mouse assessed as inhibition of paw edema at 100 mg/kg, ip administered 1 hr prior to histamine challenge and measured after 4 hrs relative to control; type: functional; settings: time 5 hrs; how it was run: as §2
Mus musculus [26] = test: Antiinflammatory activity in PGE2-induced paw edema in Balb/c mouse assessed as inhibition of paw edema at 100 mg/kg, ip administered 1 hr prior to PGE2 challenge and measured after 1 hr relative to control; type: functional; settings: time 2 hrs; how it was run: as §2

Row | Structure (SMILES) | Activity [1] | inhibition in vivo at 100 mg/kg (Mus musculus [2]) [%] | inhibition (Mus musculus [3]) | inhibition in vivo at 100 mg/kg (Mus musculus [4]) [%] | inhibition in vivo at 50 mg/kg (Mus musculus [5]) [%] | Activity [6] | Activity [7] | Activity [8] | Activity [9] | inhibition in vivo at 100 mg/kg (Mus musculus [10]) [%] | inhibition in vivo at 100 mg/kg (Mus musculus [11]) [%] | Activity [12] | inhibition in vivo at 25 mg/kg (Mus musculus [13]) [%] | Activity [14] | Activity [15] | Activity [16] | inhibition in vivo at 25 mg/kg (Mus musculus [17]) [%] | Activity [18] | inhibition in vivo at 100 mg/kg (Mus musculus [19]) [%] | inhibition in vivo at 50 mg/kg (Mus musculus [20]) [%] | other results
1 | Cc1ccc(C(=O)CC2CC(=O)N(c3ccc(S(N)(=O)=O)cc3)C2=O)cc1 (configuration not stated) | Non-Toxic | 27.1 | Dose-dependent effect | 68.2 | 51.5 | Non-Toxic | Non-Toxic | Non-Toxic | Non-Toxic | 66.1 | 61.6 | Non-Toxic | 45.6 | Non-Toxic | Non-Toxic | Non-Toxic | 54.2 | Non-Toxic | 55.2 | 54.2 | inhibition in vivo at 25 mg/kg (Mus musculus [21]): 56.6%; Activity [22]: Non-Toxic; Ratio IC50 (Homo sapiens): 31.5; inhibition in vivo at 25 mg/kg (Mus musculus [23]): 53%; inhibition in vivo at 50 mg/kg (Mus musculus [24]): 57.3%
2 | O=C1CCCCC1C1CC(=O)N(Cc2ccccc2)C1=O (configuration not stated) | Non-Toxic | 12.4 | Dose-dependent effect | 55.1 | 34.5 | Non-Toxic | Non-Toxic | Non-Toxic | Non-Toxic | 49.7 | 51.6 | Non-Toxic | 24.3 | Non-Toxic | Non-Toxic | Non-Toxic | 27.8 | Non-Toxic | 44.7 | 41.1 | inhibition in vivo at 100 mg/kg (Mus musculus [25]): 17.1%; inhibition in vivo at 100 mg/kg (Mus musculus [26]): 50.5%; inhibition in vivo at 25 mg/kg (Mus musculus [21]): 23.4%; Activity [22]: Non-Toxic; Ratio IC50 (Homo sapiens): 3.13; inhibition in vivo at 25 mg/kg (Mus musculus [23]): 28.3%; inhibition in vivo at 50 mg/kg (Mus musculus [24]): 37.4%

Reference: ChEMBL document CHEMBL4715833, “Design, synthesis, in-vitro, in-vivo and in-silico studies of pyrrolidine-2,5-dione derivatives as multitarget anti-inflammatory agents” (Eur J Med Chem, 2020)
